Screening results: PubChem BioAssay, several laboratories
ROMK primary = ROMK potassium channel modulators, primary screen, cell-based, thallium flux, MLSMR library; B-score at 10 µM; ATP-sensitive inward rectifier potassium channel 1 (Homo sapiens), P48048; 2% of 130,000 active; Tet-inducible ROMK, thallium flux fluorescence; actives lie on both sides;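 active means signal ratio slope over the read window, or its plate-corrected B-score, at least 3 SD from the plate mean, either direction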;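 further: B-score of the F/F0 ratio slope over 7 to 12 s after thallium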
Diaphorase act = compounds boosting diaphorase resazurin reduction – biochemical, uHTS, resorufin fluorescence, counter-screen for diaphorase-coupled primary assays, primary screen | 0.005% of 190,000 active | activation factor at 20 µM | Diaphorase/resazurin coupled assay, 16 min; hits give high values; 1 = vehicle wells, 0 = NADH-free wells;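 active means diaphorase activity raised at least twofold by the compound at 20 µM; inactive means activation factor below 2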
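Material: Clostridium kluyveri diaphorase, purified enzyme; Quantity: enzyme 0.07 U/mL final; Medium: HEPES pH 7.4 buffer with MgCl2 and Tween 20; Dosing: single compound dose of 20 µM, 1% DMSO final; Schedule: 16 min reaction at room temperature; Measured by: red resorufin fluorescence at 544/590 nm excitation/emission.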
Lmaj promast = Leishmania major promastigote growth inhibition, primary screen. Leishmania major promastigotes, resazurin fluorescence viability. inhibition, % at 10 µM. 9% of 200,000 active. AID 1063, 2008; in the data active means inhibition above about 50%;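 further: promastigotes grown with compound for 44 hours at 28 °C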
WT yeast gro inh = growth inhibition of WT strain, primary screen, mitochondrial fusion inhibitor project, WT and mutant strains, chemical genetic. mitochondrial fusion phenotypic screen. inhibition, % at 10 µM. 2.1% of 190,000 active. AID 1362, 2008; in the data active means inhibition above about 58%; tested in S. cerevisiae
Cl transport mod = KCC2 cotransporter modulators, thallium flux, primary screen, cell-based, HEK293 KCC2, FluoZin-2 fluorescence, MLSMR; KCC2 cells, thallium flux FluoZin-2 fluorescence; AID 1456, 2008; 2.2% of 190,000 active; B-score of Tl+ flux slope (higher = more flux/activation; lower = inhibition) at 10 µM; Solute carrier family 12 member 5 (Homo sapiens), Q9H2X9;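 active means thallium flux slope and its plate-corrected score both differing from the plate sample mean at a set confidence after two filtering rounds, in either direction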;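 further: slope of fluorescence scaled to starting intensity during 10 to 20 s after thallium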
Target sequence (Q9H2X9 whole entry, looked up): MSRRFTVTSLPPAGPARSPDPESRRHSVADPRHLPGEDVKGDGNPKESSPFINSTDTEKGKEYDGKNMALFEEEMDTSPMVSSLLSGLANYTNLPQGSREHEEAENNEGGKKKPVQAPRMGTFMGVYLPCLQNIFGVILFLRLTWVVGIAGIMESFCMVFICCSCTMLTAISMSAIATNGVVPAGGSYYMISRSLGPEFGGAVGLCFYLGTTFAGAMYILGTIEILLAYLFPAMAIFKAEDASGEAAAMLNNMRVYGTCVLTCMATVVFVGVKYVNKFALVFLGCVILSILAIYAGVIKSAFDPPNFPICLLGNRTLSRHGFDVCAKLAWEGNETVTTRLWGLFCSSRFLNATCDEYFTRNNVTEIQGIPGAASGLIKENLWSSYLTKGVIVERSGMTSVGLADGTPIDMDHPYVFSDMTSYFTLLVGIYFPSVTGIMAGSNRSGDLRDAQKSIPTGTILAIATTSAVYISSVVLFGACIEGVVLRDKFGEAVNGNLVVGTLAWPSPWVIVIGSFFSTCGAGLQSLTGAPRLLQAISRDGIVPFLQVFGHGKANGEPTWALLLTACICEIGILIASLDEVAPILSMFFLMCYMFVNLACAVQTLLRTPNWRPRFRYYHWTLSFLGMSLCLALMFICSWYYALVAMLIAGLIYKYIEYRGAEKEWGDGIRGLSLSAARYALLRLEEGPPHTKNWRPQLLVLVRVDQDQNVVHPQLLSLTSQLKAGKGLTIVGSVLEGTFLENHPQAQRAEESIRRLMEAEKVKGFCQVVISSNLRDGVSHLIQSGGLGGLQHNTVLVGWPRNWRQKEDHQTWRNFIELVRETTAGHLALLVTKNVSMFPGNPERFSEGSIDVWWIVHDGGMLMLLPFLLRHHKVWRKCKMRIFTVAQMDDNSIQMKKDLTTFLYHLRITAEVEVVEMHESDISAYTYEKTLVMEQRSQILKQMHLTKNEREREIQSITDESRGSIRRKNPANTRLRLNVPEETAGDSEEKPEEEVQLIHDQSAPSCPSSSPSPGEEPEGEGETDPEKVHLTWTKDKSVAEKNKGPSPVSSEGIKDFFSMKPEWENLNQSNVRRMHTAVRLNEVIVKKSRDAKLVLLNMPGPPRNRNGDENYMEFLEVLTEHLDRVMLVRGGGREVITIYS
Diaph inh CS = diaphorase inhibitors and chemical oxidizers, primary screen, counter-screen for diaphorase-coupled primary assays, biochemical, uHTS, resorufin fluorescence; diaphorase resazurin-to-resorufin fluorescence, NADH, 16 min; bacterial (C. kluyveri) enzyme, not human; inhibition, % at 20 µM; 0.69% of 190,000 active; AID 1217, 2008;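 active means primary screen inhibition at 20 µM above a set limit, cut at about 50% in these data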;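 further: plate controls were DMSO with full reaction for no effect and wells lacking NADH for full effect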
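controls = No-NADH positive control and DMSO neutral control | system = Clostridium kluyveri diaphorase enzyme | timing = reaction incubation of 16 min at room temperature | signal = resorufin fluorescence 544/590 nm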
An asterisk follows results filed as active; i = inactive; nt = not tested or not shown. A selection: hits, their analogues and other compounds. The true share with any hit is near 12%.

SMILES	ROMK primary	Diaphorase act	Lmaj promast	WT yeast gro inh	Cl transport mod	Diaph inh CS
CN(Cc1ccccc1)C(=S)Nc1ccc(OC(F)F)cc1	-1.3	0.9	-6	5	-0.58	14
C/C(=N\Nc1nc2c(s1)CCCC2)c1ccc(Cl)cc1	nt	1	46	72*	nt	5
Oc1cccc(C(O)CNCc2ccc(OCc3ccc(Cl)cc3Cl)cc2)c1 (stereo not given)	-0.0063	1.4	97*	88*	-0.25	-39
COc1ccc(C(=O)Nc2cccnc2Sc2ccc(Cl)cc2)cc1	0.72	nt	nt	nt	0.21	nt
CC(C)N(C(=S)NC1CC2CCC1C2)c1ccccc1 (stereo not given)	0.95	1	15	65*	-0.16	3
CCC(C)(C)NC(=O)Cc1ccccc1OC	nt	1	1	2	nt	-2
CCn1c(SCC(=O)N/N=C/c2c[nH]c3ccccc23)nnc1-c1ccc(Cl)cc1	0.82	0.8	-3	-9	-1.8	19
Cc1ccc(C2=Nc3ccc(Br)cc3C(c3ccncc3)=NN2)cc1	0.039	nt	85*	14	-1.3	nt
COc1ccccc1-c1cc(C(=O)N/N=C/c2cccs2)c2ccccc2n1	-0.49	0.9	51*	24	-0.4	15
Cc1ccc(C)c(NC(=S)Nc2ncccc2C)c1	-0.7	0.8	16	68*	0.43	24
CCOC(=O)c1sc2nccc(OC)c2c1N=CNOC	0.11	0.9	9	-4	-0.37	12
CC(C)Cc1nc(SCc2cccnc2)c2c(=O)n(C)c(=O)n(C)c2n1	-2.1	0.9	96*	32	-1.6	13
Cc1ccc(-n2nnnc2-c2ccco2)cc1	0.084	0.9	-3	9	-0.0024	10
O=C(C1CCCCC1)N(Cc1nc2sc3c(c2c(=O)[nH]1)CCCC3)Cc1cccs1	nt	0.8	2	59*	0.036	19
COC(=O)c1ccccc1N/C=C1\CCc2c(c(C)nn2-c2ccccn2)C1=O	nt	0.3	-3	4	nt	74*
Cn1c(/C=C/N2CCOCC2)c(C(=O)c2ccc(Br)cc2)c(=O)n(C)c1=O	nt	0.9	0	77*	-0.72	11
COc1cc(NC(=O)COC(=O)C=C(C)C)c(C)cc1[N+](=O)[O-]	nt	0.9	-4	9	0.46	7
CSC(=Nc1cccc(C)c1)NC#N	0.81	0.9	4	1	-0.55	11
Oc1ccccc1/C=N/Nc1ccccc1	-0.77	0.8	13	79*	-0.00032	20
OCCC1CN(Cc2cnc(N3CCOCC3)s2)CCN1C1CCCC1 (stereo not given)	0.44	0.9	-1	-1	-0.7	9
CCOc1ccc(/C=N/O)cc1	0.22	0.9	5	-3	nt	9
O=C(N/N=C/c1ccccn1)c1cc(-c2cccc3ccccc23)n[nH]1	1.2	0.7	73*	-15	-1.1	30
Cc1cccc(N2CCN(C(=O)c3ccc(CS(=O)(=O)c4ccccc4C)o3)CC2C)c1 (stereo not given)	1.3	0.8	59*	51	-0.98	19
C/C(=N\NC(=O)NC1CCCCC1)C1CCCCC1	0.37	0.8	95*	0	0.19	24
COc1ccc(-c2cc(=O)c3c(O)c(OC)c(O)cc3o2)cc1	nt	0.9	6	20	-1.5	6
SMILES	ROMK primary	Diaphorase act	Lmaj promast	WT yeast gro inh	Cl transport mod	Diaph inh CS
Brc1ccccc1CN1CCC(N2CCCCC2)CC1	nt	1	100*	-4	0.55	4
CCC(C)NCCOCCOc1ccc(F)cc1 (stereo not given)	nt	0.8	95*	13	0.37	16
CCCCOC(=O)c1ccc(NC(=O)CSc2nnnn2C)cc1	-0.28	0.9	-6	-9	nt	10
Cc1c(Cl)cccc1NC(=S)NCCc1ccccn1	nt	nt	nt	nt	-0.24	nt
CCOc1ccc(NC(=O)CSc2nc3ccccc3c(=O)n2CCCC(=O)N2CCCC2)cc1	nt	0.9	-3	11	-0.3	11
O=c1nc2c(O)cccn2c2c1c(=O)[nH]c1ccccc12	nt	0.3	1	4	i	75*
Nn1c(SC/C=C/c2ccccc2)nnc1-c1ccco1	nt	0.9	3	9	-0.0018	15
CCOc1cccc2cc(-c3csc(NC(=O)CCC(=O)NCCCN4CCC(C)CC4)n3)c(=O)oc12	-2.8	1	62*	5	-0.65	-2
CN(C)NC(=S)NC1(C)CCS(=O)(=O)C1 (stereo not given)	nt	nt	nt	nt	0.37	nt
O=C1C2C3C=CC(C3)C2C(=O)N1c1ccc(N2CCN(c3ccccn3)CC2)c([N+](=O)[O-])c1 (stereo not given)	nt	0.9	76*	-4	-2.4	13
Cc1ccc(-n2c(C)cc(/C=N/NC(=O)c3ccc(CN4CCOCC4)cc3)c2C)cc1	nt	1	53*	8	nt	1
COc1cc(C(=O)O)nc(OC)n1	-0.041	1	-6	0	-0.36	4
N=C1C(c2nc(-c3ccc(Cl)cc3)cs2)=C(O)CN1NC(=O)c1ccc(O)cc1	nt	nt	nt	nt	-0.00057	nt
CC(CCc1ccccc1)NC(=O)CSc1ccccc1 (stereo not given)	-0.12	0.9	52*	-2	-1.7	12
Cc1[nH]c2ccccc2c1C(=O)NS(=O)(=O)Nc1ccccc1	-0.83	0.9	-3	-12	0.45	14
CCOCCCNCc1cc(Br)ccc1OCc1ccccc1	-1.9	0.9	83*	1	0.23	8
COC(=O)c1ccccc1NC(=S)NC(=O)COc1ccccc1	nt	0.8	-9	6	nt	18
Nc1nc2ccccc2n1C(=O)c1ccc(F)cc1	1.2	0.9	28	16	-0.13	11
O=C(CC1Sc2ncnn2C1=O)Nc1ccc(Br)cc1 (stereo not given)	nt	0.8	17	8	0.11	16
